In ChEMBL document CHEMBL1955840, “Proteasome inhibitors for cancer therapy” (Bioorg Med Chem, 2012) one finds IC50, Ratio IC50 and inhibition data, which are given here for ten molecules.

Test [1] in a line: Inhibition of chymotrypsin-like activity of human liver 20S proteasome assessed as release of AMC using Suc-LLVY-AMC fluorogenic substrate after 15 mins preincubation measured every 1.5 mins for 20 mins by fluorescence analysis. The method in brief:
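Proteasome partially purified from postmortem human liver, 6.7 µg/mL final, in 20 mM Tris–Cl pH 7.5, 0.04% SDS, 5% DMSO; activated by 15 min preincubation at 27 °C. Suc-LLVY-AMC added to 100 µM; AMC fluorescence (ex 360/em 460 nm) read every 1.5 min for 20 min at 27 °C. Rates per inhibitor concentration; IC50 by non-linear regression; mean S.D., n = 3–6.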

The next test has as its target Chymotrypsinogen A (Bos taurus, UniProt P00766). Put plainly: Inhibition of bovine alpha-chymotrypsin.
For another test, the system named is OVCAR-3. Put plainly: Antitumor activity against human OVCAR3 cells assessed as cell viability. The test is classed as functional, cell-based. The method in brief:
(§1)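 Tumor cell viability IC50 values; averages of two independent experiments, each performed in triplicate.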

Another test deals with SK-MEL-5. Put plainly: Antitumor activity against human SK-MEL-5 cells assessed as cell viability. The test is classed as functional, cell-based. The method in brief:
as §1

The next test deals with MCF7. Put plainly: Antitumor activity against human MCF7 cells assessed as cell viability. The test is classed as functional, cell-based. The method in brief: as §1
A short description of test [2]: Antitumor activity against rat AT2 cells assessed as cell viability. The test is classed as functional, cell-based. The procedure, abridged: as §1
The subject of a further test is MOLT-4. The test is described as follows: Ratio of IC50 for chymotrypsin-like activity of 20S proteasome in human MOLT4 cells to IC50 for chymotrypsin-like activity of human liver 20S proteasome in cell-free assay. The test is classed as cell-based. The method in brief: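 Cell-permeability index: IC50 against chymotrypsin-like activity in intact Molt-4 cells divided by IC50 against isolated human liver 20S proteasome, both from fluorogenic substrate cleavage assays.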

Test [3] is described as follows: Inhibition of trypsin-like activity of 20S proteasome at 10 uM. The method in brief: (§2)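 Percent inhibition measured at a single 10 µM concentration; averages of two independent experiments, each run in triplicate.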
The target in test [4] is T1, Calpain-1 catalytic subunit (Homo sapiens) (UniProt P07384).
T1 sequence (whole entry): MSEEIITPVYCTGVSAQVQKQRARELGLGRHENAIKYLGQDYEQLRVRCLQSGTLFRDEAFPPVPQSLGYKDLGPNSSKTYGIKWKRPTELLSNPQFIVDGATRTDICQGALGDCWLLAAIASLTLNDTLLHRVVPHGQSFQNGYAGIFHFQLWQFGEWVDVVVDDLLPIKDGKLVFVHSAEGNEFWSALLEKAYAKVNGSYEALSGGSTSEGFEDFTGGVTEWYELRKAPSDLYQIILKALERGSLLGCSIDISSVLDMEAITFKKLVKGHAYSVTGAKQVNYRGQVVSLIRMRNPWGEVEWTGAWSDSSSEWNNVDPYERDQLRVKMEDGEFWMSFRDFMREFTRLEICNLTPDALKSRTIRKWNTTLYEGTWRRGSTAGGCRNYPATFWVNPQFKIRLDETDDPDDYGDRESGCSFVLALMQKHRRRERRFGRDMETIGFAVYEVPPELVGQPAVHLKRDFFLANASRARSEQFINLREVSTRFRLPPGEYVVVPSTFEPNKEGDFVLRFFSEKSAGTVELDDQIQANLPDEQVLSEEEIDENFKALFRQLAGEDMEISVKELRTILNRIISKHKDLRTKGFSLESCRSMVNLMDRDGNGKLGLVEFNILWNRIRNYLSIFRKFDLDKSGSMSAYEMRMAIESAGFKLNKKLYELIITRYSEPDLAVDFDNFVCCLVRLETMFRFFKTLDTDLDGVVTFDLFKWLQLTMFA
Put plainly: Inhibition of human calpain 1 at 10 uM. The procedure, abridged:
as §2

The target in test [5] is Chymotrypsinogen A (Bos taurus) (UniProt P00766). The test is described as follows: Inhibition of bovine alpha-chymotrypsin at 10 uM. The method in brief:
as §2

A short description of test [6]: Inhibition of chymotrypsin-like activity of 20S proteasome in human MOLT4 cells assessed as release of AFC using MeOSuc-Phe-Leu-Phe-AFC substrate after 15 mins measured every 1.5 mins for 20 mins by fluorescence analysis. The test is classed as cell-based. As to conditions: MOLT-4. The method in brief: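 Molt-4 human T-cell leukemia cells washed, resuspended at 6 × 10⁶ cells/mL in HEPES-buffered saline (pH 7.0) with KCl, NaCl, glucose, MgSO₄ and Na pyruvate. Fluorogenic AFC substrate at 100 µM, 0.6% DMSO final; incubated at 37 °C; AFC fluorescence (ex 420/em 490 nm) read every 1.5 min for 20 min. IC50 reported as mean S.D., n = 3–6.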

The test system of a further test is PANC-1. Put plainly: Antitumor activity against human PANC1 cells assessed as cell viability. The test is classed as functional, cell-based. The procedure, abridged:
as §1

For test [7], the system named is Lewis lung carcinoma cell line. The test is described as follows: Antitumor activity against mouse LLC cells assessed as cell viability. The test is classed as functional, cell-based. The method in brief:
as §1

A further test relates to DU-145. Put plainly: Antitumor activity against human DU145 cells assessed as cell viability. The test is classed as functional, cell-based. The procedure, abridged:
as §1

On to `CC(C)C[C@@H](C=O)NC(=O)[C@H](CCCN/C(N)=N/[N+](=O)[O-])NC(=O)C(CCCCCCCCN1C(=O)c2ccccc2C1=O)C1CCCC1` (stereo not given in full), for which, in test [1], the half-maximal inhibitory concentration (IC50) (as a rule, the concentration that inhibits the measured activity by half) was determined as 2 nM.

`CC(C)C[C@@H](C=O)NC(=O)[C@H](CCCN/C(N)=N/[N+](=O)[O-])NC(=O)C(CCCCCCCCC#N)C1CCCC1` (stereo not given in full): in test [1], the half-maximal inhibitory concentration (IC50) amounted to 6 nM.

`CC(C)C[C@H](NC(=O)[C@H](CCCN/C(N)=N/[N+](=O)[O-])NC(=O)C(CCCCCCCCC#N)C1CCCC1)C(=O)C(=O)NCCNS(=O)(=O)c1ccccc1` (stereo not given in full): in test [1], the half-inhibitory concentration (IC50) came to 1 nM.

For the molecule `CC(C)C[C@H](NC(=O)[C@H](CCCN/C(N)=N/[N+](=O)[O-])NC(=O)C(CCCCCCCCC#N)C1CCCC1)B1OC(C)(C)C(C)(C)O1` (stereo not given in full), the half-maximal inhibitory concentration (IC50) in [1] came out at 6 nM.

For `CC(C)C[C@H](NC(=O)[C@H](CCCN=C(N)N[N+](=O)[O-])NC(=O)C(CCCCCCCCC#N)C1CCCC1)B1O[C@@H]2[C@@H]3C[C@H](C[C@]2(C)O1)C3(C)C` (mixture of isomers), the IC50 on Chymotrypsinogen A is greater than 10000 nM.

Consider `CC(C)C[C@H](NC(=O)[C@H](CCCN/C(N)=N/[N+](=O)[O-])NC(=O)C(CCCCCCCCC#N)C1CCCC1)B1O[C@@H]2[C@@H]3C[C@H](C[C@]2(C)O1)C3(C)C` (mixture of isomers), for which the half-maximal inhibitory concentration (IC50) in the test with OVCAR-3 was 69 nM; in the test with SK-MEL-5 it was 85 nM; with MCF7 it was 425 nM; in [2] it was greater than 1000 nM; in [6] it was 240 nM; in test [1], 3.5 nM. Further, the values for the IC50 (with PANC-1; in [7]; in the test on DU-145) were 283 nM, 585 nM and 293 nM, respectively. For the same molecule, the Ratio IC50 with MOLT-4 stood at 69. Besides, the figures for the inhibition in test [3], in [4] and in test [5] were 0%, 2% and 24%, respectively.

As to `CC(C)C[C@H](NC(=O)[C@H](CCCN/C(N)=N/[N+](=O)[O-])NC(=O)C(CCCCCCCCN1C(=O)c2ccccc2C1=O)C1CCCC1)B1O[C@@H]2[C@@H]3C[C@H](C[C@]2(C)O1)C3(C)C` (mixture of isomers), the IC50 is 29 nM in the test on OVCAR-3; 82 nM in the test on SK-MEL-5; 292 nM with MCF7; greater than 1000 nM in test [2]; 70 nM in [6]; 3.5 nM in test [1]. For the same molecule, the half-maximal inhibitory concentration (IC50) with PANC-1 was 184 nM; in [7], 513 nM; in the test with DU-145 it was 167 nM; at Chymotrypsinogen A it was greater than 10000 nM. In the test with MOLT-4, the Ratio IC50 worked out at 20. For the same molecule, the inhibition – broadly, the share of the control response that was lost under treatment – in [3] amounted to 20%; in test [4], 11%; in test [5] it was 30%.

In the case of `CC(C)C[C@H](NC(=O)[C@H](CCCN/C(N)=N/[N+](=O)[O-])NC(=O)C(CCCCCCCCC#N)C1CCCC1)B(O)O` (mixture of isomers), in the test on MOLT-4, the Ratio IC50 was 840. The inhibition in test [3] turned out to be 5%; in test [5], 30%. The 50% inhibitory concentration (IC50) in [6] came to 7340 nM; in [1] it was 8.7 nM.

On Chymotrypsinogen A, `CC(C)C[C@H](NC(=O)[C@H](CCCNC(=N)N[N+](=O)[O-])NC(=O)C(CCCCCCCCC#N)C1CCCC1)B(O)O` (mixture of isomers) gave an IC50 greater than 10000 nM.

Turning to `CC(C)C[C@H](NC(=O)[C@H](CCCN/C(N)=N/[N+](=O)[O-])NC(=O)C(CCCCCCCCN1C(=O)c2ccccc2C1=O)C1CCCC1)B(O)O` (mixture of isomers), the Ratio IC50 in the test on MOLT-4 amounted to 690. Besides, the values for the inhibition in [3], in [4] and in test [5] were 24%, 0% and 2%, respectively. Moreover, the results for the half-inhibitory concentration (IC50) (in [6]; in [1]; on Chymotrypsinogen A) were 2830 nM, 4.1 nM and greater than 10000 nM, respectively.
